Assay [1] deals with T1, DNA topoisomerase 1 (Homo sapiens) (UniProt P11387).
T1 sequence (whole entry): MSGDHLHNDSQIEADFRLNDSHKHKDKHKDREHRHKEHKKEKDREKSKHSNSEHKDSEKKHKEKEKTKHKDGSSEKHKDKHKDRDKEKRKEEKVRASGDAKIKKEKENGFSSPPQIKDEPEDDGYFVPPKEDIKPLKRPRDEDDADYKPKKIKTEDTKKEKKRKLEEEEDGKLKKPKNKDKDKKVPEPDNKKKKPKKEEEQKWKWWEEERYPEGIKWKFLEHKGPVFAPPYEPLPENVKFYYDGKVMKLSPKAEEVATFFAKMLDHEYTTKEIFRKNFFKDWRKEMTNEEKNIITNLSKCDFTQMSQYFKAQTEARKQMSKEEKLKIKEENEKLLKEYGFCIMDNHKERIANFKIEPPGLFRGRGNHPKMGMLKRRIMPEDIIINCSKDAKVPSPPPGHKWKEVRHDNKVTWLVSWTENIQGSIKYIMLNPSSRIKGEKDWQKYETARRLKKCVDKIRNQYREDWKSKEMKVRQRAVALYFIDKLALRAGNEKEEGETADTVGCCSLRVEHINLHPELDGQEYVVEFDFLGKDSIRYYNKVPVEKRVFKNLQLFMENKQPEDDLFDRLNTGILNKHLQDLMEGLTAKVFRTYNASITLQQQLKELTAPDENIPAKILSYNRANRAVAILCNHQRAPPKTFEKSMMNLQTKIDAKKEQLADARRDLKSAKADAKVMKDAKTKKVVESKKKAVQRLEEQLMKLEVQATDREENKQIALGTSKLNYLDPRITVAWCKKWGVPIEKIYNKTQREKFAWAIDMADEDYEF
The experiment in a line: Inhibition of human recombinant TOP1-mediated relaxation of supercoiled Escherichia coli pBR322 DNA at 100 uM after 30 mins by transillumination. In short, it runs like this: (§1)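 Relaxation assay: 100 ng supercoiled pBR322 with 0.4 units recombinant human topo I, ± compound (DMSO stocks 20 mM), 37 °C, 30 min. Buffer was 10 mM Tris–HCl pH 7.9, 150 mM NaCl, 0.1% BSA, 1 mM spermidine, 5% glycerol. Stopped with sarcosyl/bromophenol blue/glycerol, then 1% agarose gel in TAE at 15 V for 7 h. Ethidium bromide stain, UV transillumination, bands quantitated by densitometry.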

For assay [2], the target named is T1, DNA topoisomerase 1 (Homo sapiens). The experiment in a line: Inhibition of human recombinant TOP1-mediated relaxation of supercoiled Escherichia coli pBR322 DNA at 20 uM after 30 mins by transillumination. Put shortly:
as §1

Assay [3] concerns DU-145. The experiment in a line: Cytotoxicity against human DU145 cells after 2 days by automatic ELISA reader system. The class given is functional, cell-based. Conditions: DU-145, 48 h. In short, it runs like this: (§2)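 Cells seeded at 2–4 × 10⁴ per well and grown overnight in medium with 10% FBS, 5% CO₂, 37 °C. Compound added on day 2; on day 4 CCK-8 solution added and incubated a further 4 h. Absorbance read at 450 nm and fitted to a four-parameter logistic equation for IC₅₀.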

The test system of assay [4] is HCT-15. The experiment in a line: Cytotoxicity against human HCT15 cells after 2 days by automatic ELISA reader system. In kind it is functional, cell-based. The settings on record: HCT-15, 48 h. In short, it runs like this:
as §2

The test system of assay [5] is HL-60. The assay can be described thus: Cytotoxicity against human HL60 cells after 2 days by automatic ELISA reader system. The settings on record: HL-60, 48 h. In kind it is functional, cell-based. In short, it runs like this:
as §2

Assay [6] has as its system HeLa. The experiment in a line: Cytotoxicity against human HeLa cells after 2 days by automatic ELISA reader system. In kind it is functional, cell-based. The settings on record: 48 h. Put shortly: as §2
For assay [7], the target named is DNA topoisomerase 2-alpha (Homo sapiens) (UniProt P11388). The experiment in a line: Inhibition of human recombinant TOP2A-mediated relaxation of supercoiled Escherichia coli pBR322 DNA at 20 uM after 30 mins by transillumination. Put shortly: (§3)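 200 ng supercoiled pBR322 with topo II, ± compound, 30 °C for 30 min. Buffer was 10 mM Tris–HCl pH 7.9, 50 mM NaCl, 5 mM MgCl₂, 1 mM EDTA, 1 mM ATP, BSA. Stopped with 7 mM EDTA, then 1% agarose gel in TAE at 25 V for 4 h. Ethidium bromide stain, UV transillumination, supercoiled DNA quantitated.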
Sequence of DNA topoisomerase 2-alpha (Homo sapiens) (P11388 whole entry): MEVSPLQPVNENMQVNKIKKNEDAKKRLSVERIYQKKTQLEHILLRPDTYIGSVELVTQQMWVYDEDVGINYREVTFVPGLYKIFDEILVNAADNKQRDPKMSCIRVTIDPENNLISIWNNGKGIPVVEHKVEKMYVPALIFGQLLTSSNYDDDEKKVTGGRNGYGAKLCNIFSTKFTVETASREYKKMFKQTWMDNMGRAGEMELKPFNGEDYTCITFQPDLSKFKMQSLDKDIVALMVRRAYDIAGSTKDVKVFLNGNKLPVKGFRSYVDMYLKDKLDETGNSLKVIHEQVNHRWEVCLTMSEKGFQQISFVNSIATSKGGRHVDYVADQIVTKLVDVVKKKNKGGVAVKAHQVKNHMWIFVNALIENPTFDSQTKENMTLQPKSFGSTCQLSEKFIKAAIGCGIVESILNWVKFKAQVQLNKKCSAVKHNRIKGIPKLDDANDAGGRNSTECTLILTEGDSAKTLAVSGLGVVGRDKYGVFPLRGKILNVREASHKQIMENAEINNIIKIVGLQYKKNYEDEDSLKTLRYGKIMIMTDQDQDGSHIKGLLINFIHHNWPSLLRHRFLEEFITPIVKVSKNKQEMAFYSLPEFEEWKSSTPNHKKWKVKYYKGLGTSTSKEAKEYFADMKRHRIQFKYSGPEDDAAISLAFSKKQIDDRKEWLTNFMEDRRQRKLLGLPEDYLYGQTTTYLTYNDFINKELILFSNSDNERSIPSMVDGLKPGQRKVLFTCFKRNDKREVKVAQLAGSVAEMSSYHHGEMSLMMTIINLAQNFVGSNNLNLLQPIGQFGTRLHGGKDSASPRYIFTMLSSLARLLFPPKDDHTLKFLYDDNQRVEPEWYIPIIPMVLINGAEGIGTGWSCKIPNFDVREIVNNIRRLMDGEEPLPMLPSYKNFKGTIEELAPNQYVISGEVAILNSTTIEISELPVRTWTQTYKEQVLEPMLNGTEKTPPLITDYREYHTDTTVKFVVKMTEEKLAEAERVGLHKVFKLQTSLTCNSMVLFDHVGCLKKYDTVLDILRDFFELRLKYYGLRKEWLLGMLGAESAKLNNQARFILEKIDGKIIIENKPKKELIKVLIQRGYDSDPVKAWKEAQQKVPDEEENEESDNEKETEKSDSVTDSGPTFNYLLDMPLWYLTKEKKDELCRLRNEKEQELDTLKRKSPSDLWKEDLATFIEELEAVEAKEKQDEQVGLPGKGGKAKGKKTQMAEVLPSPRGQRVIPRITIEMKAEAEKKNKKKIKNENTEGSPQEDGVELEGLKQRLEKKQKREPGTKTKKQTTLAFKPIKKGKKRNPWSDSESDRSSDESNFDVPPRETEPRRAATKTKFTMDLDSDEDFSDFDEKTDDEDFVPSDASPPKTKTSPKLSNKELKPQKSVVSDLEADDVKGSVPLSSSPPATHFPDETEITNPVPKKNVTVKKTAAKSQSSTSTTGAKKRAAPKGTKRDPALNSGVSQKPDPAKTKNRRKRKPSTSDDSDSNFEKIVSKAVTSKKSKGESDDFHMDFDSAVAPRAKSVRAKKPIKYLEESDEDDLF

For assay [8] the target is unchanged. The assay can be described thus: Inhibition of human recombinant TOP2A-mediated relaxation of supercoiled Escherichia coli pBR322 DNA at 100 uM after 30 mins by transillumination. Put shortly: as §3
In assay [9] the test system is MDA-MB-231. The experiment in a line: Cytotoxicity against human MDA-MB-231 cells after 2 days by automatic ELISA reader system. In kind it is functional, cell-based. Conditions: MDA-MB-231, 48 h. Put shortly:
as §2

Each structure is given as a SMILES string.

On to `Oc1cccc(-c2cc(-c3ccccc3)nc(-c3ccccn3)c2)c1`, for which the inhibition in [1] is 10.8%; in assay [2], 2.8%; in assay [7], 21.3%; in assay [8] it was 48.1%. In addition, the 50% inhibitory concentration (IC50) in assay [3] came to 15.5 µM; in [4] it was 20.9 µM; in [5] it was 15.1 µM; in assay [6], 29.8 µM; in [9] it was 18.7 µM.

Take `Oc1cccc(-c2cc(-c3ccccc3)nc(-c3ccsc3)c2)c1`: the inhibition in [1] was 6.9%; in [2] it was 3.2%; in assay [7], 30.8%; in [8], 52.6%. The IC50 in [3] turned out to be 11.7 µM; in assay [4], 24.6 µM; in assay [5], 12 µM; in [6], 14.9 µM; in assay [9], 19 µM.

As to `Oc1cccc(-c2cc(-c3ccccc3)cc(-c3ccco3)n2)c1`, the inhibition was determined as 10.2% in [1], 0% in assay [2], 38.6% in [7] and 51.6% in assay [8]. Besides, the IC50 in [3] came to 14.4 µM; in [4], 13.5 µM; in assay [5] it was 9.91 µM; in assay [6], 9.43 µM; in [9], 13.7 µM.

As to `Oc1cccc(-c2cc(-c3ccccc3)nc(-c3ccco3)c2)c1`, the inhibition in assay [1] is 48.8%; in [2] it was 3.5%; in assay [7] it was 31.1%; in [8], 47.5%. The IC50 in [3] stood at 34.9 µM; in assay [4], 13.9 µM; in [5], 24 µM; in assay [6], 10.9 µM; in assay [9], 20.8 µM.

With `Oc1cccc(-c2cc(-c3ccccc3)nc(-c3cccnc3)c2)c1`, the inhibition in assay [1] is 8.1%; in assay [2], 1.5%; in assay [7] it was 21.3%; in assay [8], 37.1%. Further, the IC50 in assay [3] was 18.9 µM; in [4], 18.4 µM; in [5] it was 12.6 µM; in assay [6], 17.5 µM; in assay [9], 22.8 µM.

As to `Oc1cccc(-c2cc(-c3ccccc3)cc(-c3cccc(O)c3)n2)c1`, the inhibition is 67.2% in assay [1], 10.5% in [2], 49% in [7] and 86.5% in [8]. Besides, the half-maximal inhibitory concentration (IC50) was 24.9 µM in [3]; 18.4 µM in [4]; 16.4 µM in [5]; 13 µM in assay [6]; 12.8 µM in assay [9].

With `Oc1cccc(-c2cc(-c3ccccc3)nc(-c3ccncc3)c2)c1`, the inhibition in [1] was found to be 60.8%; in assay [2], 0.9%; in assay [7], 32.7%; in [8], 42.8%. Also, the IC50 in assay [3] was found to be 18.1 µM; in assay [4] it was 18.7 µM; in assay [5], 12.7 µM; in assay [6] it was 15 µM; in [9], 12.2 µM.

One may read the inhibition as the relative decrease from the control value, in per cent. A word on the IC50: it is the concentration needed to halve the response being measured.

Values taken from ChEMBL document CHEMBL1157776, “Synthesis, topoisomerase I and II inhibitory activity, cytotoxicity, and structure-activity relationship study of hydroxylated 2,4-diphenyl-6-aryl pyridines” (Bioorg Med Chem, 2010).
